The results in this text go back to ChEMBL document CHEMBL1121795, “Esters of isoguvacine as potential prodrugs” (J Med Chem, 1981).

Data set [1] in a line: Half-life was measured in 0.5 M KCl at 10 mM concentration. Conditions: 0.5 M KCl solution. It counts as ADME. Put shortly: (§1)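 Chemical stability was measured with 0.5 mmol ester in 50 mL 0.5 M KCl plus 0.5 mL pH 7.00 phosphate buffer (10 mM), at pH 7.35 and 37 °C. pH-stat titration with 0.5 N NaOH recorded base consumption against time for the 2 acid equivalents released. Pseudo-first-order half-life, mean of at least two runs.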

The nature of data set [2]: Half-life was measured in 10% human serum at 1 mM concentration. It counts as ADME. Put shortly:
(§2)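 Medium was 45 mL 0.5 M KCl, 0.5 mL phosphate buffer and 5.0 mL human serum (protein 69–78 mg/mL, BSA standard), N2-purged 2 h with pH held at 7.2–7.6 using 0.1 N HCl. Ester (0.05 or 0.5 mmol) was added; a pH-stat held 7.35 with 0.1 or 0.5 N NaOH at 37 °C. Half-life was calculated from base consumed.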

The nature of data set [3]: Half-life was measured in 10% human serum at 10 mM concentration. It counts as ADME. Put shortly: as §2
Data set [4] is filed under the species Mus musculus. Put plainly: Compound was tested for anticonvulsant activity by measuring its effect on convulsions induced by bicuculline in mice. It counts as functional. Put shortly: (§3)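 Mice, at least five per group at each time point, received the ester ip; convulsions were induced 0.5, 1, 2, 3, 4, 5, 6, 17 and 24 h later. Value is the minimum effective anticonvulsant dose (mg/kg), with the time between dosing and onset of activity.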

Data set [5] is filed under the species Mus musculus. Put plainly: Compound was tested for anticonvulsant activity by measuring its effect on convulsions induced by electroshock in mice. It counts as functional. Put shortly: as §3
Data set [6] is filed under the species Mus musculus. Put plainly: Compound was tested for anticonvulsant activity by measuring its effect on convulsions induced by isoniazide in mice. It counts as functional. Put shortly: as §3
Data set [7] is described as follows: Half-life was measured in 10% human serum at 10 mM of ester. It counts as ADME. Put shortly:
as §2

Data set [8] in a line: Half-life was measured in 0.5 M KCl at 10 mM dose. It counts as ADME. Conditions: 0.5 M KCl solution. Put shortly:
as §1

Data set [9] in a line: Half-life was measured in 10% human serum at 10 mM dose. It counts as ADME. Put shortly:
as §2

Data set [10] is described as follows: Half-life was measured in 10% human serum at 1 mM dose. It counts as ADME. Put shortly:
as §2

For `CCCC(=O)OCOC(=O)C1=CCNCC1.O=C(O)/C=C/C(=O)O`, the half-life at 10000 µM is 11.7 h in data set [1] and 0.25 h in [3]. This compound had a half-life at 1000 µM in data set [2] of 0.06 h.

With `CCCCC(=O)OCOC(=O)C1=CCNCC1.O=C(O)/C=C/C(=O)O`, the half-life at 10000 µM in data set [1] was 12 h; in data set [3] it was 0.28 h. In [2], the half-life at 1000 µM was 0.03 h.

For the compound `O=C(O)/C=C/C(=O)O.O=C(OCOC(=O)c1ccccc1)C1=CCNCC1`, the half-life at 10000 µM in data set [1] was 9.3 h; in [3], 0.4 h. The compound further showed a half-life at 1000 µM in data set [2] of 0.07 h. The values for the Anticonvulsant dose in data set [4], in data set [5] and in data set [6] were above 80 mg/kg, above 80 mg/kg and above 160 mg/kg, respectively.

On to `O=C(O)/C=C/C(=O)O.O=C(OCOC(=O)C1CCCCC1)C1=CCNCC1`, for which the values for the half-life at 10000 µM in data set [1] and in data set [3] were 10 h and 0.14 h, respectively. The half-life at 1000 µM in [2] is 0.03 h.

Regarding `CC(C)(C)C(=O)OCOC(=O)C1=CCNCC1.O=C(O)/C=C/C(=O)O`, the half-life at 10000 µM in data set [1] was 17.1 h; in data set [3], 14.9 h. This compound also had a half-life at 1000 µM in data set [2] of 4.6 h. Also, the Anticonvulsant dose in data set [4] was 20 mg/kg; in data set [5] it was 10 mg/kg; in data set [6] it was above 160 mg/kg.

For the compound `CC(=O)OCOC(=O)C1=CCNCC1.O=C(O)/C=C/C(=O)O`, the half-life at 10000 µM in data set [1] is 10.9 h; in data set [3], 1.2 h. Besides, the half-life at 1000 µM in data set [2] is 0.6 h. For the same compound, the Anticonvulsant dose in data set [4] is above 80 mg/kg; in data set [5], 5 mg/kg; in [6], 40 mg/kg.

For `Br.CCCCOC(=O)C1=CCNCC1`, the Anticonvulsant dose in data set [4] is 40 mg/kg; in data set [5] it was 40 mg/kg; in data set [6], above 160 mg/kg. Moreover, in data set [7], the half-life at 10000 µM was 600 h.

On to `Br.CCOC(=O)COC(=O)C1=CCNCC1`, for which the half-life at 10000 µM in data set [7] is 300 h.

As to `COC(=O)C1=CCNCC1.Cl`, the half-life at 10000 µM in [7] was 430 h.

Regarding `CC(C)C(=O)OCOC(=O)C1=CCNCC1.O=C(O)/C=C/C(=O)O`, the half-life at 10000 µM in [1] is 10.8 h; in data set [3] it was 0.73 h. In addition, the half-life at 1000 µM in data set [2] is 0.13 h.

Regarding `CC(C)CC(=O)OCOC(=O)C1=CCNCC1.O=C(O)/C=C/C(=O)O`, the values for the half-life at 10000 µM in [1] and in [3] were 13.3 h and 3.5 h, respectively. The half-life at 1000 µM in data set [2] is 0.72 h.

Consider `CCC(CC)C(=O)OCOC(=O)C1=CCNCC1.O=C(O)/C=C/C(=O)O`, for which the half-life at 10000 µM is 15.7 h in data set [1] and 7.9 h in data set [3]. The same compound had a half-life at 1000 µM in [2] of 2.3 h.

Take `CCCCCC(=O)OCOC(=O)C1=CCNCC1.O=C(O)/C=C/C(=O)O`: the half-life at 10000 µM in data set [1] is 13 h; in data set [3], 0.32 h. The compound further showed a half-life at 1000 µM in [2] of 0.06 h.

`CCC(=O)OCOC(=O)C1=CCNCC1.O=C(O)/C=C/C(=O)O`: the half-life at 10000 µM in data set [8] is 11.1 h; in data set [9], 0.54 h. Further, the Anticonvulsant dose is above 80 mg/kg in [4], above 80 mg/kg in data set [5] and 40 mg/kg in data set [6]. In data set [10], this compound had a half-life at 1000 µM of 0.17 h.

For `Cl.O=C(O)C1=CCNCC1` [ISOGUVACINE HYDROCHLORIDE], the results for the Anticonvulsant dose in data set [4], in data set [5] and in [6] were above 80 mg/kg, above 80 mg/kg and above 160 mg/kg, respectively.

The half-life is how long it takes for the measured level to halve.
